# Measured values: ChEMBL document CHEMBL2331408, “Discovery and structure-activity relationships of pyrrolone antimalarials” (J Med Chem, 2013)
# Assays:
# Liver [1] = assay: Intrinsic clearance in mouse liver microsomes at 1 uM by LC/MS analysis; assay type: ADME, Microsome; details: microsomes, 1 µM
# Summary of the method: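 Mouse hepatic microsomes; in vitro intrinsic clearance from compound degradation during incubation, expressed as μL/min/mg.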
# [2] = Drug metabolism in mouse liver microsomes assessed as mono-oxygenation at 1 uM by LC/MS analysis; assay type: ADME, Microsome
# [3] = Drug metabolism in mouse liver microsomes assessed as bis-oxygenation at 1 uM by LC/MS analysis; assay type: ADME, Microsome
# [4] = Partition coefficient, log D of the compound at pH 7.4 by HPLC analysis; assay type: physicochemical; details: octanol/water
# Summary of the method: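 LogD at pH 7.4 measured with a chromatographic gLogD technique.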
# [5] = Drug metabolism in mouse liver microsomes assessed as glucuronide metabolite formation at 1 uM by LC/MS analysis; assay type: ADME, Microsome
# [6] = Drug metabolism in mouse liver microsomes assessed as O-demethylation at 1 uM by LC/MS analysis; assay type: ADME, Microsome
# Liver microsomes [7] = assay: Intrinsic clearance in human liver microsomes at 1 uM by LC/MS analysis; assay type: ADME, Microsome
# Liver microsomes [8] = assay: Half life in human liver microsomes; assay type: ADME, Microsome
# Liver microsomes [9] = assay: Drug metabolism in human liver microsomes at 1 uM by LC/MS analysis; assay type: ADME, Microsome
# Liver microsomes [10] = assay: Drug metabolism in rat liver microsomes at 1 uM by LC/MS analysis; assay type: ADME, Microsome
# [11] = Apparent terminal half life in Sprague-Dawley rat at 1 mg/kg, iv; assay type: ADME, organism-based; set-up: dose 1 mg/kg, route intravenous; details: in vivo, read-out: betat1/2(app) (converted)
# Summary of the method: (§1)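 Male Sprague–Dawley rats, single iv dose as solution in aqueous vehicle with 40% (v/v) propylene glycol; serial plasma concentrations, profiles averaged from n = 2 rats; urine collected for unchanged drug. Half-life, steady-state volume of distribution and plasma clearance taken from plasma concentration–time profiles.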
# [12] = Volume of distribution at steady state in Sprague-Dawley rat at 1 mg/kg, iv; assay type: ADME, organism-based; set-up: dose 1 mg/kg, route intravenous; details: in vivo, read-out: Vdss; summary of the method: as §1
# in vivo [13] = details: Sprague-Dawley, rat, po, 19 mg/kg
# Rattus norvegicus [14] = assay: Oral bioavailability in Sprague-Dawley rat at 19 mg/kg; assay type: ADME, organism-based; details: in vivo
# Liver [15] = assay: Half life in mouse liver microsomes; assay type: ADME, Microsome
# [16] = Plasma clearance in Sprague-Dawley rat at 1 mg/kg, iv; assay type: ADME, organism-based; set-up: dose 1 mg/kg, route intravenous
# Summary of the method: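 Male Sprague–Dawley rats given a nominal 1 mg/kg iv dose as a solution in aqueous vehicle containing 40% (v/v) propylene glycol. Plasma concentration–time profiles were measured, with each profile the average of n = 2 rats. Plasma clearance was derived from the iv profile.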
# [17] = Drug metabolism in mouse liver microsomes at 1 uM by LC/MS analysis; assay type: ADME, Microsome
# Liver microsomes [18] = assay: Half life in rat liver microsomes; assay type: ADME, Microsome
# [19] = Cmax in Sprague-Dawley rat at 19 mg/kg, po; assay type: ADME, organism-based; set-up: dose 19 mg/kg, route oral; details: in vivo
# Liver microsomes [20] = assay: Intrinsic clearance in rat liver microsomes at 1 uM by LC/MS analysis; assay type: ADME, Microsome
# Rattus norvegicus [21] = assay: Bioavailability in Sprague-Dawley rat at 19 mg/kg, ip; assay type: ADME, organism-based; details: in vivo
# [22] = Volume of distribution at steady state in Sprague-Dawley rat at […], iv; assay type: ADME, organism-based; set-up: dose 4.5 mg/kg, route intravenous; details: in vivo, read-out: Vdss
# [23] = Apparent terminal half life in Sprague-Dawley rat at […], iv; assay type: ADME, organism-based; set-up: dose 4.5 mg/kg, route intravenous; details: in vivo, read-out: betat1/2(app) (converted)
# in vivo [24] = details: Sprague-Dawley, rat, ip, 19 mg/kg
# in vivo [25] = details: Sprague-Dawley, rat, po, 20 mg/kg
# [26] = Apparent terminal half life in Sprague-Dawley rat at 20 mg/kg, po; assay type: ADME, organism-based; set-up: dose 20 mg/kg, route oral; details: in vivo, read-out: betat1/2(app) (converted)
# [27] = Cmax in Sprague-Dawley rat at 19 mg/kg, ip; assay type: ADME, organism-based; set-up: dose 19 mg/kg, route intraperitoneal; details: in vivo
# [28] = Drug excretion in Sprague-Dawley rat urine at 19 mg/kg, ip; assay type: ADME, organism-based; set-up: dose 19 mg/kg, route intraperitoneal; details: read-out: Drug excretion
# Summary of the method: (§2)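 Male Sprague–Dawley rats, nominal 20 mg/kg (19 mg/kg actual ip), given po as an aqueous HPMC suspension or ip as a suspension in aqueous vehicle with 10% DMSO; percentage of the dose excreted unchanged in urine was measured; n = 2 rats per profile.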
# [29] = Drug excretion in iv dosed rat urine assessed as glutathione adduct level; assay type: ADME, organism-based; details: in vivo
# Rattus norvegicus [30] = assay: Oral bioavailability in Sprague-Dawley rat at 20 mg/kg; assay type: ADME, organism-based; details: in vivo
# [31] = Apparent terminal half life in Sprague-Dawley rat at 19 mg/kg, ip; assay type: ADME, organism-based; set-up: dose 19 mg/kg, route intraperitoneal; details: in vivo, read-out: betat1/2(app) (converted)
# Liver microsomes [32] = assay: Drug metabolism in rat liver microsomes assessed as mono-oxygenation at 1 uM by LC/MS analysis; assay type: ADME, Microsome
# [33] = Plasma clearance in Sprague-Dawley rat at […], iv; assay type: ADME, organism-based; set-up: dose 4.5 mg/kg, route intravenous
# [34] = Drug excretion in Sprague-Dawley rat urine at […], iv; assay type: ADME, organism-based; set-up: dose 4.5 mg/kg, route intravenous; details: read-out: Drug excretion
# [35] = Cmax in Sprague-Dawley rat at 20 mg/kg, po; assay type: ADME, organism-based; set-up: dose 20 mg/kg, route oral; details: in vivo
# [36] = Drug excretion in Sprague-Dawley rat urine at 20 mg/kg, po; assay type: ADME, organism-based; set-up: dose 20 mg/kg, route oral; details: read-out: Drug excretion; summary of the method: as §2
# [37] = Drug degradation assessed as reactivity with reduced glutathione ethyl ester; assay type: physicochemical
structure (smiles),measurement,setting,value
CCOC(=O)C1=C(C)N/C(=C/c2ccn(-c3ccc(C(F)(F)F)cc3)c2)C1=O,Microsomal intrinsic clearance (CLint),Liver [1],140 µL/min/mg
same,Drug metabolism,[2],Active
CCOC(=O)C1=C(C)N/C(=C/c2cc(CC)n(-c3ccccc3C(F)(F)F)c2CC)C1=O,Microsomal intrinsic clearance (CLint),Liver [1],140 µL/min/mg
same,Drug metabolism,[2],Active
CC1=C(C(=O)OC(C)(C)C)C(=O)/C(=C\c2cc(C)n(-c3ccccc3C(F)(F)F)c2C)N1,Drug metabolism,[3],Active
same,Microsomal intrinsic clearance (CLint),Liver [1],86 µL/min/mg
same,Drug metabolism,[2],Active
CC1=C(C(=O)OCc2ccccc2)C(=O)/C(=C\c2cc(C)n(-c3ccccc3C(F)(F)F)c2C)N1,Microsomal intrinsic clearance (CLint),Liver [1],560 µL/min/mg
CC1=C(C(=O)O)C(=O)/C(=C\c2cc(C)n(-c3ccccc3C(F)(F)F)c2C)N1,logD,[4],5.8
same,Drug metabolism,[5],Active
same,Microsomal intrinsic clearance (CLint),Liver [1],22 µL/min/mg
CC1=CC(=O)/C(=C\c2cc(C)n(-c3ccccc3C(F)(F)F)c2C)N1,Microsomal intrinsic clearance (CLint),Liver [1],23 µL/min/mg
CC1=C(C(N)=O)C(=O)/C(=C\c2cc(C)n(-c3ccccc3C(F)(F)F)c2C)N1,Drug metabolism,[2],Active
CCOC(=O)C1=C(C)N/C(=C/c2cc(C)n(-c3ccc(Cl)cc3)c2C)C1=O,logD,[4],3.4
same,Microsomal intrinsic clearance (CLint),Liver [1],72 µL/min/mg
CCOC(=O)C1=C(C)N/C(=C/c2cc(C)n(-c3ccc(Br)cc3)c2C)C1=O,logD,[4],3.4
same,Microsomal intrinsic clearance (CLint),Liver [1],62 µL/min/mg
CCOC(=O)C1=C(C)N/C(=C/c2cc(C)n(-c3ccc(OC)cc3)c2C)C1=O,logD,[4],3
same,Microsomal intrinsic clearance (CLint),Liver [1],54 µL/min/mg
same,Drug metabolism,[2],Active
CCOC(=O)C1=C(C)N/C(=C/c2cc(C)n(-c3ccc(N(C)C)cc3)c2C)C1=O,Drug metabolism,[6],Active
same,logD,[4],3.4
same,Microsomal intrinsic clearance (CLint),Liver [1],56 µL/min/mg
CCOC(=O)C1=C(C)N/C(=C/c2cc(C)n(-c3ccc(C(F)(F)F)cc3)c2C)C1=O,CLH,Liver microsomes [7],49 µL/min/mg
same,t1/2,Liver microsomes [8],0.583 h
same,Drug metabolism,Liver microsomes [9],Not Active
same,Drug metabolism,Liver microsomes [10],Not Active
same,logD,[4],3.4
same,half-life,[11],87 h
same,Vd,[12],19 L/kg
same,Tmax,in vivo [13],1.67 h
same,F,Rattus norvegicus [14],4%
same,t1/2,Liver [15],0.548 h
same,Microsomal intrinsic clearance (CLint),Liver [1],53 µL/min/mg
same,clearance,[16],22 mL/min/kg
same,Drug metabolism,[17],Not Active
same,t1/2,Liver microsomes [18],0.933 h
same,Cmax,[19],190 nM
same,CLH,Liver microsomes [20],31 µL/min/mg
CCOC(=O)C1=C(C)N/C(=C/c2cc(C)n(-c3cccc(C(F)(F)F)c3)c2C)C1=O,logD,[4],3.4
same,Microsomal intrinsic clearance (CLint),Liver [1],97 µL/min/mg
CCOC(=O)C1=C(C)N/C(=C/c2cc(C)n(-c3ccc(F)cc3F)c2C)C1=O,logD,[4],3
same,Microsomal intrinsic clearance (CLint),Liver [1],77 µL/min/mg
same,Drug metabolism,[2],Active
CCOC(=O)C1=C(C)N/C(=C/c2cc(C)n(-c3ccccc3C(F)(F)F)c2C)C1=O,F,Rattus norvegicus [21],45.7%
same,Vd,[22],13 L/kg
same,half-life,[23],12 h
same,CLH,Liver microsomes [7],30 µL/min/mg
same,t1/2,Liver microsomes [8],0.967 h
same,Tmax,in vivo [24],0.25 h
same,Tmax,in vivo [25],3.33 h
same,Drug metabolism,Liver microsomes [9],Not Active
same,logD,[4],3.3
same,half-life,[26],7.9 h
same,Cmax,[27],3300 nM
same,dose excreted,[28],0.01%
same,Drug excretion,[29],Not Active
same,F,Rattus norvegicus [30],6%
same,half-life,[31],9.1 h
same,Drug metabolism,Liver microsomes [32],Active
same,clearance,[33],73 mL/min/kg
same,dose excreted,[34],0.05%
same,Drug metabolism,[17],Not Active
same,Cmax,[35],110 nM
same,t1/2,Liver microsomes [18],0.733 h
same,dose excreted,[36],0.08%
same,CLH,Liver microsomes [20],40 µL/min/mg
same,Stability,[37],Stable
same,Drug metabolism,[2],Active
